Results taken from ChEMBL document CHEMBL3351230, “Synthesis of 2-anilinopyridine dimers as microtubule targeting and apoptosis inducing agents” (Bioorg Med Chem, 2014).
Values belong to the molecule of their own block, whether it stands above or below them. Calls of active or inactive are those of the source. The calls are words filed in the database; no cut-off is given here.

Columns and labels:
[1] = test system: A549; assay: Antiproliferative activity against human A549 cells assessed as growth inhibition after 48 hrs by SRB assay; conditions: A549, 48 h
[2] = test system: DU-145; assay: Antiproliferative activity against human DU145 cells assessed as growth inhibition after 48 hrs by SRB assay; conditions: DU-145, 48 h
[3] = test system: MCF7; assay: Antiproliferative activity against human MCF7 cells assessed as growth inhibition after 48 hrs by SRB assay; conditions: MCF7, 48 h
[4] = test system: DU-145; assay: Cell cycle arrest in human DU145 cells assessed as cells accumulation at G0/G1 phase at 1 uM after 48 hrs by propidium iodide staining-based flow cytometric analysis (reference value: 84.75%); type: functional
[5] = test system: DU-145; assay: Induction of apoptosis in human DU145 cells assessed as late apoptotic cells at 2 uM after 48 hrs by annexin V-FITC/propidium iodide staining-based flow cytometric analysis (reference value: 1.96%); type: functional
[6] = test system: DU-145; assay: Induction of apoptosis in human DU145 cells assessed as induction of DNA fragmentation at 1 uM after 48 hrs by agarose gel electrophoresis; type: functional, cell-based
Procedure, shortened: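 DU-145 cells (1×10^6, six-well) were seeded 24 h, then treated at 1 µM for 48 h. Lysates were digested with SDS/RNase A for 2 h at 56 °C, then proteinase K for 2 h at 37 °C. DNA was precipitated with ammonium acetate and ethanol at −80 °C, dissolved in TE, and resolved on 2% agarose against a 100 bp marker.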

[7] = test system: DU-145; assay: Induction of apoptosis in human DU145 cells assessed as reduction in mitochondrial membrane potential at 2 uM after 48 hrs using JC-1 staining-based flow cytometry; type: functional, cell-based
[8] = test system: DU-145; assay: Induction of apoptosis in human DU145 cells assessed as increase in caspase 3 activation at 2 uM after 48 hrs by ELISA; type: functional
Procedure, shortened: (§1)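 DU-145 cells were treated at 1 or 2 µM for 48 h, pelleted and PBS-washed. Pellets were lysed 15 min and centrifuged at 20,000 rpm for 15 min. Caspase-3 activity in the supernatant was measured by a colorimetric ELISA-based kit per the manufacturer. Activity is expressed as fold over untreated control, mean ± SD of two experiments in triplicate.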

[9] = test system: DU-145; assay: Cell cycle arrest in human DU145 cells assessed as cells accumulation at S phase at 2 uM after 48 hrs by propidium iodide staining-based flow cytometric analysis (reference value: 4.18%); type: functional
[10] = test system: DU-145; assay: Induction of apoptosis in human DU145 cells assessed as increase in caspase 3 activation at 1 uM after 48 hrs by ELISA; type: functional
Procedure, shortened: as §1

[11] = test system: DU-145; assay: Induction of apoptosis in human DU145 cells assessed as mitochondrial membrane potential drop measured as late apoptotic cells at 1 uM after 48 hrs using JC-1 staining-based flow cytometry (reference value: 90.9%); type: functional
[12] = test system: DU-145; assay: Cell cycle arrest in human DU145 cells assessed as cells accumulation at G2/M phase at 2 uM after 48 hrs by propidium iodide staining-based flow cytometric analysis (reference value: 6.81%); type: functional
[13] = test system: DU-145; assay: Induction of apoptosis in human DU145 cells assessed as necrotic cells at 2 uM after 48 hrs by annexin V-FITC/propidium iodide staining-based flow cytometric analysis (reference value: 0.22%); type: functional
[14] = test system: DU-145; assay: Cell cycle arrest in human DU145 cells assessed as cells accumulation at SubG1 phase at 1 uM after 48 hrs by propidium iodide staining-based flow cytometric analysis (reference value: 3.52%); type: functional
[15] = test system: DU-145; assay: Induction of apoptosis in human DU145 cells assessed as early apoptotic cells at 1 uM after 48 hrs by annexin V-FITC/propidium iodide staining-based flow cytometric analysis (reference value: 0.71%); type: functional
[16] = test system: DU-145; assay: Induction of apoptosis in human DU145 cells assessed as mitochondrial membrane potential drop measured as necrotic cells at 1 uM after 48 hrs using JC-1 staining-based flow cytometry (reference value: 0%); type: functional
[17] = test system: DU-145; assay: Induction of apoptosis in human DU145 cells assessed as mitochondrial membrane potential drop measured as necrotic cells at 2 uM after 48 hrs using JC-1 staining-based flow cytometry (reference value: 0%); type: functional
[18] = test system: DU-145; assay: Induction of apoptosis in human DU145 cells assessed as viable cells at 2 uM after 48 hrs by annexin V-FITC/propidium iodide staining-based flow cytometric analysis (reference value: 97.12%); type: functional; conditions: DU-145, 48 h, read-out: Activity
[19] = test system: DU-145; assay: Induction of apoptosis in human DU145 cells assessed as necrotic cells at 1 uM after 48 hrs by annexin V-FITC/propidium iodide staining-based flow cytometric analysis (reference value: 0.22%); type: functional
[20] = test system: DU-145; assay: Induction of apoptosis in human DU145 cells assessed as mitochondrial membrane potential drop measured as early apoptotic cells at 1 uM after 48 hrs using JC-1 staining-based flow cytometry (reference value: 9.1%); type: functional
[21] = test system: DU-145; assay: Induction of apoptosis in human DU145 cells assessed as early apoptotic cells at 2 uM after 48 hrs by annexin V-FITC/propidium iodide staining-based flow cytometric analysis (reference value: 0.71%); type: functional
[22] = test system: DU-145; assay: Induction of apoptosis in human DU145 cells assessed as mitochondrial membrane potential drop measured as late apoptotic cells at 2 uM after 48 hrs using JC-1 staining-based flow cytometry (reference value: 90.9%); type: functional
[23] = test system: DU-145; assay: Cell cycle arrest in human DU145 cells assessed as cells accumulation at G0/G1 phase at 2 uM after 48 hrs by propidium iodide staining-based flow cytometric analysis (reference value: 84.75%); type: functional
[24] = target: Tubulin; assay: Inhibition of tubulin polymerization (unknown origin) after 1 hr by fluorescence analysis; type: protein-complex assay, Homo sapiens
Procedure, shortened: (§2)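 Fluorescence-reporter tubulin polymerization kit. Tubulin (3 mg/mL) in PEM buffer with 1 mM GTP, with or without compound (3 µM, or 2.5–15 µM for IC50). Fluorescence (ex 360 / em 420 nm) was followed for 1 h at 37 °C. IC50 is the concentration giving 50% inhibition of assembly versus control. Data are mean ± SD of two experiments in triplicate, with E7010 as positive control.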

[25] = test system: DU-145; assay: Induction of apoptosis in human DU145 cells assessed as mitochondrial membrane potential drop measured as viable cells at 2 uM after 48 hrs using JC-1 staining-based flow cytometry (reference value: 0%); type: functional
[26] = test system: DU-145; assay: Cell cycle arrest in human DU145 cells assessed as cells accumulation at SubG1 phase at 2 uM after 48 hrs by propidium iodide staining-based flow cytometric analysis (reference value: 3.52%); type: functional
[27] = test system: DU-145; assay: Cell cycle arrest in human DU145 cells assessed as cells accumulation at S phase at 1 uM after 48 hrs by propidium iodide staining-based flow cytometric analysis (reference value: 4.18%); type: functional
[28] = target: T1, Tubulin (Homo sapiens) (UniProt P68371+Q9H4B7+P0DPH7+P68366+Q13509+Q71U36+P04350+Q3ZCM7+P07437+P68363+Q9BQE3+Q6PEY2+Q13885+Q9BVA1+Q9BUF5); assay: Inhibition of tubulin polymerization (unknown origin) at 3 uM after 1 hr by fluorescence analysis; type: protein-complex assay
Procedure, shortened: as §2

[29] = test system: DU-145; assay: Induction of apoptosis in human DU145 cells assessed as late apoptotic cells at 1 uM after 48 hrs by annexin V-FITC/propidium iodide staining-based flow cytometric analysis (reference value: 1.96%); type: functional
[30] = test system: DU-145; assay: Induction of apoptosis in human DU145 cells assessed as mitochondrial membrane potential drop measured as viable cells at 1 uM after 48 hrs using JC-1 staining-based flow cytometry (reference value: 0%); type: functional
[31] = test system: DU-145; assay: Induction of apoptosis in human DU145 cells assessed as viable cells at 1 uM after 48 hrs by annexin V-FITC/propidium iodide staining-based flow cytometric analysis (reference value: 97.12%); type: functional; conditions: DU-145, 48 h, read-out: Activity
[32] = target: T1, Tubulin (Homo sapiens); assay: Displacement of colchicine from tubulin (unknown origin) at 5 to 25 uM after 60 mins by competitive binding assay; type: protein-complex assay
Procedure, shortened: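 Compound (5, 10, 15, 20, 25 µM) was co-incubated with 4 µM colchicine and 3 µM tubulin in 30 mM Tris buffer for 60 min at 37 °C. Tubulin–colchicine fluorescence was read at ex 350 / em 435 nm. Buffer blank was subtracted and values were normalized to DMSO control (F/F0). Nocodazole or E7010 served as positive control and taxol as negative control.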

[33] = test system: DU-145; assay: Induction of apoptosis in human DU145 cells assessed as mitochondrial membrane potential drop measured as early apoptotic cells at 2 uM after 48 hrs using JC-1 staining-based flow cytometry (reference value: 9.1%); type: functional
[34] = test system: DU-145; assay: Cell cycle arrest in human DU145 cells assessed as cells accumulation at G2/M phase at 1 uM after 48 hrs by propidium iodide staining-based flow cytometric analysis (reference value: 6.81%); type: functional

Structure (SMILES): COc1ccc(Nc2ncccc2NC(=O)c2cccnc2Nc2ccc(F)cc2)cc1
GI50 [1]: 4.1 µM | GI50 [2]: 6.6 µM | GI50 [3]: > 100 µM

Structure (SMILES): COc1ccc(Nc2ncccc2C(=O)Nc2cccnc2Nc2ccccc2)cc1
GI50 [1]: > 100 µM | GI50 [2]: 8.1 µM | GI50 [3]: > 100 µM

Structure (SMILES): COc1cc(Nc2ncccc2C(=O)Nc2cccnc2Nc2ccc(Cl)cc2)cc(OC)c1OC
GI50 [1]: > 100 µM | GI50 [2]: 10.5 µM | GI50 [3]: > 100 µM

Structure (SMILES): COc1cc(Nc2ncccc2C(=O)Nc2cccnc2Nc2ccccc2)cc(OC)c1OC
GI50 [1]: 6 µM | GI50 [2]: > 100 µM | GI50 [3]: > 100 µM

Structure (SMILES): O=C(Nc1cccnc1Nc1ccc(Cl)cc1)c1cccnc1Nc1cc(C(F)(F)F)cc(C(F)(F)F)c1
GI50 [1]: 3.9 µM | GI50 [2]: 3.1 µM | GI50 [3]: 10.5 µM

Structure (SMILES): COc1ccc(Nc2ncccc2C(=O)Nc2cccnc2Nc2ccc(Cl)cc2)cc1
GI50 [1]: > 100 µM | GI50 [2]: 16.6 µM | GI50 [3]: 28.8 µM

Structure (SMILES): O=C(Nc1cccnc1Nc1ccccc1)c1cccnc1Nc1cc(C(F)(F)F)cc(C(F)(F)F)c1
GI50 [1]: 3.2 µM | GI50 [2]: 4.8 µM | GI50 [3]: 5.4 µM

Structure (SMILES): COc1cc(Nc2ncccc2C(=O)Nc2cccnc2Nc2ccc(F)cc2)cc(OC)c1OC
GI50 [1]: > 100 µM | GI50 [2]: 7 µM | GI50 [3]: > 100 µM

Structure (SMILES): O=C(Nc1cccnc1Nc1ccc(Cl)cc1)c1cccnc1Nc1ccc(F)cc1
GI50 [1]: > 100 µM | GI50 [2]: 4.1 µM | GI50 [3]: > 100 µM

Structure (SMILES): O=C(Nc1cccnc1Nc1ccc(F)cc1)c1cccnc1Nc1ccc(F)cc1
GI50 [1]: 15.2 µM | GI50 [2]: 8.4 µM | GI50 [3]: 16 µM

Structure (SMILES): COc1ccc(Nc2ncccc2NC(=O)c2cccnc2Nc2ccc(OC)cc2)cc1
GI50 [1]: > 100 µM | GI50 [2]: 21.2 µM | GI50 [3]: > 100 µM

Second part, led by results:

GI50 [1]: > 100 µM | GI50 [2]: 7.7 µM | GI50 [3]: > 100 µM
Structure (SMILES): O=C(Nc1cccnc1Nc1ccccc1)c1cccnc1Nc1ccc(F)cc1

GI50 [1]: 39.2 µM | GI50 [2]: 0.99 µM | GI50 [3]: > 100 µM | IC50 [24]: 2.16 µM | inhibition [28]: 64.3% | inhibition [32]: Active
Structure (SMILES): O=C(Nc1cccnc1Nc1ccc(F)cc1)c1cccnc1Nc1cc(C(F)(F)F)cc(C(F)(F)F)c1
Activity [4]: 57.93% | Activity [5]: 16.53% | Activity [6]: Active | inhibition [7]: Active | fold change (FC) [8]: 2 | Activity [9]: 1.77% | fold change (FC) [10]: 2 | Activity [11]: 89.4% | Activity [12]: 41.19% | Activity [13]: 1.84% | Activity [14]: 4.64% | Activity [15]: 4.28% | Activity [16]: 0% | Activity [17]: 0% | viability at 2 µM [18]: 75.7% | Activity [19]: 1.27% | Activity [20]: 10.6% | Activity [21]: 5.97% | Activity [22]: 67.4% | Activity [23]: 53.38% | Activity [25]: 0% | Activity [26]: 2.41% | Activity [27]: 1.63% | Activity [29]: 14.03% | Activity [30]: 0% | viability at 1 µM [31]: 80.4% | Activity [33]: 32.6% | Activity [34]: 32.49%

GI50 [1]: > 100 µM | GI50 [2]: > 100 µM | GI50 [3]: > 100 µM
Structure (SMILES): COc1ccc(Nc2ncccc2NC(=O)c2cccnc2Nc2cc(OC)c(OC)c(OC)c2)cc1

GI50 [1]: 1.31 µM | GI50 [2]: 1.81 µM | GI50 [3]: 1.25 µM | IC50 [24]: 2.4 µM | inhibition [32]: Active
Structure (SMILES): COc1ccc(S(=O)(=O)Nc2cccnc2Nc2ccc(O)cc2)cc1 [ABT-751]
Activity [5]: 17.72% | Activity [9]: 2.94% | Activity [12]: 36.52% | Activity [13]: 1.01% | Activity [17]: 0% | viability at 2 µM [18]: 77.3% | Activity [21]: 3.93% | Activity [22]: 81.9% | Activity [23]: 54.38% | Activity [25]: 0% | Activity [26]: 4.11% | Activity [33]: 18.1%

GI50 [1]: 18.5 µM | GI50 [2]: > 100 µM | GI50 [3]: 17.3 µM
Structure (SMILES): COc1ccc(Nc2ncccc2C(=O)Nc2cccnc2Nc2ccc(F)cc2)cc1

GI50 [1]: > 100 µM | GI50 [2]: 9.8 µM | GI50 [3]: > 100 µM
Structure (SMILES): COc1ccc(Nc2ncccc2NC(=O)c2cccnc2Nc2cc(C(F)(F)F)cc(C(F)(F)F)c2)cc1
